In article PMC10563180 (Current cancer drug targets, 2020):
Where two headings read alike, the source gives them in different places.

How the values were obtained:
c-Src = c-Src (Homo sapiens, UniProt P12931); test: Recombinant kinase 33P-ATP activity assay; assay type: biochemical
CDK2/cyclin A = CDK2/cyclin A (Homo sapiens, UniProt P24941); test: Recombinant kinase 33P-ATP activity assay; assay type: biochemical
EGFr = EGFr (Homo sapiens, UniProt P00533); test: Recombinant kinase 33P-ATP activity assay; assay type: biochemical
EGFr, sequence (P00533 25-1210): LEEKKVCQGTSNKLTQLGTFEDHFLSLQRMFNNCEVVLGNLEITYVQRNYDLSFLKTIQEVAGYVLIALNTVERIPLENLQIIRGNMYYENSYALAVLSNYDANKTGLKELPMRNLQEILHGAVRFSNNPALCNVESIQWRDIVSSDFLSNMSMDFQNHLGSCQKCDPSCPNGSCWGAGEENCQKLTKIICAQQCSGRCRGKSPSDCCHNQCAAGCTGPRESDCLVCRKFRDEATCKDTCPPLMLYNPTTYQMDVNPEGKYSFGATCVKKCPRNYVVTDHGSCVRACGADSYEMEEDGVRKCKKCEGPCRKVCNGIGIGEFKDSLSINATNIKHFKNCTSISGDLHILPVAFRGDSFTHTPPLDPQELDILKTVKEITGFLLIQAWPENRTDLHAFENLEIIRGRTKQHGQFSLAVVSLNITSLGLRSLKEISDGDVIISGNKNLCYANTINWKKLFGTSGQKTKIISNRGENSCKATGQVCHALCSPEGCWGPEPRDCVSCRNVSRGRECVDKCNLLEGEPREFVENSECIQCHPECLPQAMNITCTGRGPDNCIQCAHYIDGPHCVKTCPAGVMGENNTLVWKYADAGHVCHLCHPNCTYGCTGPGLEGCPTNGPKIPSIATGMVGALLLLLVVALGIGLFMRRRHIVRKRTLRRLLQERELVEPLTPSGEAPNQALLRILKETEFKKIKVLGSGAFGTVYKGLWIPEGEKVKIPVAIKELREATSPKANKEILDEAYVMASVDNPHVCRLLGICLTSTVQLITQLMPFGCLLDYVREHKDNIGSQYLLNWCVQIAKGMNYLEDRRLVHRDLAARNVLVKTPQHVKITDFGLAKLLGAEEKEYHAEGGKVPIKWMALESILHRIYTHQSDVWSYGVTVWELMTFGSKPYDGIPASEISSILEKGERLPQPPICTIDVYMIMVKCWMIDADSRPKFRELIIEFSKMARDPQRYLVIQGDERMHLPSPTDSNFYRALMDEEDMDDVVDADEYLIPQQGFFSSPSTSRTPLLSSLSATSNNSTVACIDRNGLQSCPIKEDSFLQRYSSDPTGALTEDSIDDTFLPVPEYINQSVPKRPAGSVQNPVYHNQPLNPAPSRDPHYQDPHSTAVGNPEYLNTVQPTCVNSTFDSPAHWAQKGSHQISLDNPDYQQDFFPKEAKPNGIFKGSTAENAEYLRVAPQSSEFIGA

ERBB2/HER2 = ERBB2/HER2 (Homo sapiens, UniProt P04626); test: Recombinant kinase 33P-ATP activity assay; assay type: biochemical
FGFR1 = FGFR1 (Homo sapiens, UniProt P11362); test: Recombinant kinase 33P-ATP activity assay; assay type: biochemical
FGFR2 = FGFR2 (Homo sapiens, UniProt P21802); test: Recombinant kinase 33P-ATP activity assay; assay type: biochemical
FLT1/VEGFR1 = FLT1/VEGFR1 (Homo sapiens, UniProt P17948); test: Recombinant kinase 33P-ATP activity assay; assay type: biochemical
KDR/VEGFR2 = KDR/VEGFR2 (Homo sapiens, UniProt P35968); test: Recombinant kinase 33P-ATP activity assay; assay type: biochemical
KDR/VEGFR2, sequence (P35968 20-1356): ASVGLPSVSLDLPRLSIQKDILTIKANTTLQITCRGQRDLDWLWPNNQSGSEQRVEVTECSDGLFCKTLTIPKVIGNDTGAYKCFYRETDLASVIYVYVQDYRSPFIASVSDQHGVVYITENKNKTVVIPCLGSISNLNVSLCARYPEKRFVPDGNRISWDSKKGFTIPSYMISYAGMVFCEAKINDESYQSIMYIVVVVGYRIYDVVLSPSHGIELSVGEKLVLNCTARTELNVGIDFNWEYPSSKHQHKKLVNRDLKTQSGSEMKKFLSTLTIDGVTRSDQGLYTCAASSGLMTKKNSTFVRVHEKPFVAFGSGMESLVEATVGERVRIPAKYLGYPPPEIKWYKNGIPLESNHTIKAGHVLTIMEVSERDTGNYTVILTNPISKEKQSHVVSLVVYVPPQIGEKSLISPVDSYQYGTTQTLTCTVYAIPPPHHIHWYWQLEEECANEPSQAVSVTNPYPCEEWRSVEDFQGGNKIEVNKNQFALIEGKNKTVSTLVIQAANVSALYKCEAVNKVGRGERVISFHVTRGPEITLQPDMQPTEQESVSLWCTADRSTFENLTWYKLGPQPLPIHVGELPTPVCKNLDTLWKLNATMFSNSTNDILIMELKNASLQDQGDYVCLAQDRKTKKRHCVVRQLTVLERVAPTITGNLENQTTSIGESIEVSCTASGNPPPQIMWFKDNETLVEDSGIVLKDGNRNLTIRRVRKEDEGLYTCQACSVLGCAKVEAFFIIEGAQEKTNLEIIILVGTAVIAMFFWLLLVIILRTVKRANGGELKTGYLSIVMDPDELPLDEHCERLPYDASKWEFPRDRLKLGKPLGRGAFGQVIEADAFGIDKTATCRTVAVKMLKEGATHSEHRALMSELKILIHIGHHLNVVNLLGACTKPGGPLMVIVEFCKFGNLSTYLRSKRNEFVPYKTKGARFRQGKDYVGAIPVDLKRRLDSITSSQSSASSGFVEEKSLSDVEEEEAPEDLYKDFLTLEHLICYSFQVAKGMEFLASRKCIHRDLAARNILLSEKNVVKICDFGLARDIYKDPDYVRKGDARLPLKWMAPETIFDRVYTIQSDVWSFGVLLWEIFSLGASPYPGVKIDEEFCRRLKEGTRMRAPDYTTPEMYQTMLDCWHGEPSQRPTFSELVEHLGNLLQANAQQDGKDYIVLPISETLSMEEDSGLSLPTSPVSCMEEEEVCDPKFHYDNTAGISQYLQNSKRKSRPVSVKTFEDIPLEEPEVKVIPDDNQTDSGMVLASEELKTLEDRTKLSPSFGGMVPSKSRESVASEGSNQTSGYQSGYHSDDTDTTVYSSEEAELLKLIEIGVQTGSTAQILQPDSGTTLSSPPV

PDGFRa = PDGFRa (Homo sapiens, UniProt P16234); test: Recombinant kinase 33P-ATP activity assay; assay type: biochemical
PDGFRa, sequence (P16234 24-1089): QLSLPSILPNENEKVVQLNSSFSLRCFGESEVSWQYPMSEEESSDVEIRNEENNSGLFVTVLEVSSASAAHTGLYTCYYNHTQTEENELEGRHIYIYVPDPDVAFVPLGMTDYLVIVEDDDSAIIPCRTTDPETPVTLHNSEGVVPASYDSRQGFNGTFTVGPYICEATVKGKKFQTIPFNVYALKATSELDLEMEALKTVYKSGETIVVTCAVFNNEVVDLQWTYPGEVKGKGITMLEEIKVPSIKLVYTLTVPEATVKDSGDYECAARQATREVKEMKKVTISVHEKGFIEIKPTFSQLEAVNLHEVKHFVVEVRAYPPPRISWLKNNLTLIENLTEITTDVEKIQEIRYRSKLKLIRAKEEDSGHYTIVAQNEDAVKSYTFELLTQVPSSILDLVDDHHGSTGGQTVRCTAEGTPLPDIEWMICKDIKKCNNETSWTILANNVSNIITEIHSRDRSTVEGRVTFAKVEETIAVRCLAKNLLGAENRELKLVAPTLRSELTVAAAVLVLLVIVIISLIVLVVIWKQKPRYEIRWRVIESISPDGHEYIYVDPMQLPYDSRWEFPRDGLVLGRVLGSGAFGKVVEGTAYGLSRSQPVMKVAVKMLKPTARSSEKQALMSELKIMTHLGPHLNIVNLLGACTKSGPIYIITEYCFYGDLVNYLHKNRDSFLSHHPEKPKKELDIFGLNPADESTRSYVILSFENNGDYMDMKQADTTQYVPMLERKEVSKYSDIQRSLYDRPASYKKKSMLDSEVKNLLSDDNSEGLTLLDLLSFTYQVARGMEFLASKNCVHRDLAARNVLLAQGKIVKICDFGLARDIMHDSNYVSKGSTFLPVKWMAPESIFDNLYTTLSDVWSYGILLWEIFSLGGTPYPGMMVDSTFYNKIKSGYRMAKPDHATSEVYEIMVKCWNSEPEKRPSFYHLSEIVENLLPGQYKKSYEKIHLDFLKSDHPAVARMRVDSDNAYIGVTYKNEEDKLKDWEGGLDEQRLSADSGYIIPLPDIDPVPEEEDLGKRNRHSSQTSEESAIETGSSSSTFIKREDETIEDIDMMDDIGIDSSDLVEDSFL

PDGFrb = PDGFrb (Homo sapiens, UniProt P09619); test: Recombinant kinase 33P-ATP activity assay; assay type: biochemical
PDGFrb, sequence (P09619 33-1106): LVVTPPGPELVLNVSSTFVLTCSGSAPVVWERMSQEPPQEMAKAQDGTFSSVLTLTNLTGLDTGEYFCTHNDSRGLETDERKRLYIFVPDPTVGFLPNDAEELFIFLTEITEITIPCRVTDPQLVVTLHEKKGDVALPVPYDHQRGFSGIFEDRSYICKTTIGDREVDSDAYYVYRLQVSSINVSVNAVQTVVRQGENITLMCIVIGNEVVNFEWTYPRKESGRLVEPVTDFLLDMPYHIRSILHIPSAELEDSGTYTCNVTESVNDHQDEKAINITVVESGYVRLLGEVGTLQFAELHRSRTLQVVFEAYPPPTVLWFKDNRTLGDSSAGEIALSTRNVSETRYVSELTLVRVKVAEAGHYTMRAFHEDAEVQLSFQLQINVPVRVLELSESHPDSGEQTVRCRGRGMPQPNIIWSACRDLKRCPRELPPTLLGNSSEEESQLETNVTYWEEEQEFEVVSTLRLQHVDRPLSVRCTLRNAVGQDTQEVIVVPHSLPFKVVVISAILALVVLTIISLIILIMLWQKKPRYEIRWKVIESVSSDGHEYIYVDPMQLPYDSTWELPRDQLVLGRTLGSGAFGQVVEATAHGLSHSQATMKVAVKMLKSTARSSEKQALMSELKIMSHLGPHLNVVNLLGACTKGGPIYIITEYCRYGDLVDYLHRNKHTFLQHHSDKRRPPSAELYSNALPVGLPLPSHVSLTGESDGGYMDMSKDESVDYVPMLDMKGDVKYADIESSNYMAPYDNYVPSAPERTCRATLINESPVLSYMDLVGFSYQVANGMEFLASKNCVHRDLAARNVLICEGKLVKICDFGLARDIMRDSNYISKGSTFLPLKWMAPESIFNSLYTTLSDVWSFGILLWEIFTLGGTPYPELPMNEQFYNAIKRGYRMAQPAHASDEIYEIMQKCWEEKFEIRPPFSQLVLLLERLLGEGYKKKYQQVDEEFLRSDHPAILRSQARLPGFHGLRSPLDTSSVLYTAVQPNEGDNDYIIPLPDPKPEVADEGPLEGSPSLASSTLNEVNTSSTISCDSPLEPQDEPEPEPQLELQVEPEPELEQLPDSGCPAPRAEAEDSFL

DLD1 cells [1] = test: Caspase 3/7 activity assay; assay type: cell-based, human; conditions: 24 hours treatment, 0.2, 1 and 5μM
How it was run: (§1)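 Cells grown in DMEM with 10% FBS and penicillin/streptomycin at 37°C, 5% CO2, then seeded at 1×10^4 per well. […] Caspase 3/7 read by caspase-Glo, normalized to each line's untreated control (=1); mean of 6 wells ± standard deviation.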

HCT116 cells [2] = test: Caspase 3/7 activity assay; assay type: cell-based, human; conditions: 24 hours treatment, up to 5μM
How it was run: as §1

HEK293 cells [3] = test: Caspase 3/7 activity assay; assay type: cell-based, human; conditions: 24 hours treatment, 0.2, 1 and 5μM
How it was run: as §1

Difi cells = test: Caspase 3/7 activity assay; assay type: cell-based, human; conditions: 24 hours treatment, compared with Cetuximab
How it was run: as §1

C6 cells [4] = test: Caspase 3/7 activity assay; assay type: cell-based, rat; conditions: 24 hours treatment, any of the tested concentrations
HEK293 cells [5] = test: FACS analysis of cell cycle distribution; assay type: cell-based, human; conditions: 48 hours
How it was run: (§2)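 Cells treated with test compound at several concentrations for 48 h. 1×10^6 cells trypsinized, washed in PBS and resuspended in 1% BSA/PBS. Fixed in 3 volumes of −20 °C ethanol for ≥1 h, washed twice, then stained ≥3 h at 4 °C at ~1×10^6 cells/ml in PI (50μg/ml), RNase A (0.5μg/ml) and 3.8mM sodium citrate. Flow cytometry, excitation 535nm, emission 617nm, ≥10,000 cells/sample.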

colon and glioma cells = test: FACS analysis of cell cycle distribution; assay type: cell-based; conditions: all the cell lines, low concentrations, 48 hours
How it was run: as §2

C6 cells [6] = test: Western blot of signaling proteins; assay type: cell-based, rat; conditions: 48 hours
How it was run: (§3)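 Cells exposed to indicated concentrations of test compound for 48 h. Harvested by trypsin/EDTA, lysed 15 min on ice in M-PER with protease inhibitors (10^7 cells/ml), cleared at 17000rpm for 30 min. Protein measured by Bradford; 30μg resolved by SDS-PAGE onto PVDF. Blocked in 5% milk/TBST; primary antibodies overnight at 4°C, HRP secondaries 1 h at room temperature; ECL detection with β-tubulin loading control.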

HEK293 cells [7] = test: Western blot of signaling proteins; assay type: cell-based, human; conditions: 48 hours
How it was run: as §3

HCT116 cells [8] = test: Western blot of signaling proteins; assay type: cell-based, human; conditions: 48 hours, different concentrations
DLD1 cells [9] = test: Western blot of signaling proteins; assay type: cell-based, human; conditions: 48 hours, different concentrations
[10] = system: GPCR pathway genes in C6, HCT116, DLD1 and Difi cells; test: GPCR signaling pathway profiling by real-time PCR; assay type: cell-based; conditions: 5μM, 48 hours, all 4 cell lines
How it was run: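 Total RNA taken from C6, DLD1, HCT116 and Difi cells treated with or without 5μM test compound for 48 h, then reverse transcribed. DLD1 cDNA screened on an 82-gene human GPCR-pathway qPCR array, with control and treated expression compared by subtraction. Hits confirmed in C6 and the three colon lines by SYBR Green real-time PCR with primers in different coding regions.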

DLD1 cells [11] = test: Cell growth inhibition; assay type: cell-based, human; conditions: through apoptosis; more effective toward DLD1 cells
C6 cells [12] = test: Cell growth inhibition; assay type: cell-based, rat; conditions: through apoptosis
[13] = read-out: % Enzyme Activity (Relative to DMSO Controls – 100%) Data 1
[14] = read-out: % Enzyme Activity (Relative to DMSO Controls – 100%) Data 2

CCn1c2ccccc2c2cc(N/N=C3/C(=O)NN=C3C)ccc21 [VUGX01, (4E)-4-[2-(9-ethyl-9H-carbazol-3-yl)hydrazin-1-ylidene]-3-methyl-4,5-dihydro-1H-pyrazol-5-one]
remaining activity at 1 µM (c-Src; [13]): 99.2%
remaining activity at 1 µM (c-Src; [14]): 99%
inhibition on CDK2 (CDK2/cyclin A; 1μM): 6%
remaining activity at 1 µM (CDK2/cyclin A; [13]): 94.4%
remaining activity at 1 µM (CDK2/cyclin A; [14]): 94.2%
inhibition at 1 µM (CDK2/cyclin A; read-out: inhibition on CDK2, 1μM): 5 to 6%
effects on EGFr kinase activity (EGFr; 1μM): minimal effects
remaining activity at 1 µM (EGFr; [13]): 99.1%
remaining activity at 1 µM (EGFr; [14]): 97.8%
remaining activity at 1 µM (ERBB2/HER2; [13]): 99.3%
remaining activity at 1 µM (ERBB2/HER2; [14]): 98.2%
remaining activity at 1 µM (FGFR1; [13]): 107%
remaining activity at 1 µM (FGFR1; [14]): 104%
remaining activity at 1 µM (FGFR2; [13]): 96.1%
remaining activity at 1 µM (FGFR2; [14]): 94.9%
remaining activity at 1 µM (FLT1/VEGFR1; [13]): 100%
remaining activity at 1 µM (FLT1/VEGFR1; [14]): 99.8%
remaining activity at 1 µM (KDR/VEGFR2; [13]): 98.3%
remaining activity at 1 µM (KDR/VEGFR2; [14]): 98%
remaining activity at 1 µM (PDGFRa; [13]): 96.3%
remaining activity at 1 µM (PDGFRa; [14]): 96.2%
remaining activity at 1 µM (PDGFrb; [13]): 100%
remaining activity at 1 µM (PDGFrb; [14]): 99.9%
caspase 3/7 activation (DLD1 cells [1]): greatly activate
caspase 3/7 activation (HCT116 cells [2]): minimal effect
caspase 3/7 activation (HEK293 cells [3]): only slight activation
caspase activation (Difi cells): less potent but is effective
caspase activation (C6 cells [4]): effectively activate
cell cycle distribution (HEK293 cells [5]; 5μM): shifts the cell population from G1 to G2 phase
cell death (cells in sub G0 phase) (HEK293 cells [5]): noticeable amount of cell death
effects on G1 or G2/M phases (colon and glioma cells): minimal effects
phosphorylation of AKT at serine 473 (C6 cells [6]): minor increase
effect on tested proteins (p-c-raf, map2k, AKT, p-AKT) (HEK293 cells [7]): no effect
p-c-raf (Ser259) and map2k level (HCT116 cells [8]): increased at low concentrations and decreased at high concentrations
p-c-raf (Ser259) and map2k level (DLD1 cells [9]): increased at low concentrations and decreased at high concentrations
expression of AGT, AGTR1, AGTR2, GCGR, MMP9, PIK3CG, PTGS2, SCTR, TSHR [10]: elevated
cell growth (DLD1 cells [11]): can inhibit the growth
cell growth (C6 cells [12]): can inhibit the growth
